HCV core dimer – HCV core protein dimerization inhibition; TR-FRET GST/Flag-core106 dimerization, 1536-well; 300,000 tested, 0.33% active; inhibition, % at 5 µM;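 active means inhibition above the mean of all tested compounds plus 3 SD, set per screening campaign, cut at about 45% in these data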
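Assay system: GST-tagged and Flag-tagged HCV core protein residues 1-106 / Times: compound-protein-antibody incubation 4 h at 22.5 °C / Signal: time-resolved FRET, ex 340 nm, em 617 and 671 nm / Evaluation: % inhibition based on acceptor/donor emission ratio / Benchmarks: wells lacking GST-core106 and wells with excess unlabelled core106 / Repeats: singlicate, one well per compound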
HCV NS3 hel inh – HCV NS3 helicase inhibition | NS3 helicase DNA unwinding, Cy5 molecular beacon fluorescence | inhibition, % at 10.9 µM | 290,000 tested, 0.56% active | AID 1800;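 active means inhibition above the mean of all tested compounds plus 3 SD, set per campaign, cut at about 35% in these data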;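 further: 0% = DMSO wells and 100% = thioflavine S control wells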
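Test system: hepatitis C virus NS3 helicase domain fragment enzyme. Also added: annealed dual-labelled DNA beacon duplex, ATP-started. Timing: 60 min unwinding reaction at 25 °C after ATP addition. Technique: Cy5 fluorescence. Measure: % inhibition of unwinding.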
SUMO HTRF inh – blocks human SUMOylation mediated by UBC9 | 290,000 tested, 0.36% active | inhibition, % at 35 µM | P63279 | HTRF SUMOylation assay, SAE1/SAE2 + UBC9, in vitro | AID 2006; in the data active means inhibition above about 50%, passing the limit was not always enough
VIM-2 inh – inhibitors of Pseudomonas aeruginosa VIM-2 metallo-beta-lactamase. purified VIM-2, nitrocefin hydrolysis, epi-absorbance fluorescence. inhibition, % at 5.6 µM. 290,000 tested, 0.89% active;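 active means inhibition above the mean of all tested compounds plus 3 SD, cutoff set per screening run, cut at about 7.5% in these data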;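 further: red hydrolysis product quenches plate fluorescence so inhibitors raise well fluorescence; 0% = enzyme with DMSO and 100% = DMSO without enzyme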
IMP-1 inh-1 – inhibitors of Pseudomonas aeruginosa IMP-1 metallo-beta-lactamase | purified IMP-1, nitrocefin hydrolysis, epi-absorbance fluorescence | inhibition, % at 5.6 µM | 290,000 tested, 0.45% active | AID 1556;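 active means inhibition above the mean plus 3 SD of all compounds in the same screening run, cut at about 4.5% in these data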;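 further: 0% = IMP-1 with DMSO and 100% = DMSO wells lacking enzyme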
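Assay system: purified IMP-1; Quantity: IMP-1 0.2 nM before substrate addition; Medium: HEPES buffer pH 7.1 with ZnSO4 and Brij 35; Incubation: 15 min enzyme–compound preincubation, then 25 min nitrocefin reaction, 25 °C; Signal: fluorescence quenching readout, ex 480/em 530 nm; Controls: DMSO with and without IMP-1; Repeats: singlicate testing.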
PHOSPHO1 block – inhibitors of human PHOSPHO1 phosphatase; Q8TCT1; recombinant PHOSPHO1, absorbance phosphatase assay; inhibition, % at 13.3 µM; 290,000 tested, 1.1% active; in the data active means inhibition above about 60%
Target sequence (Q8TCT1 whole entry, looked up): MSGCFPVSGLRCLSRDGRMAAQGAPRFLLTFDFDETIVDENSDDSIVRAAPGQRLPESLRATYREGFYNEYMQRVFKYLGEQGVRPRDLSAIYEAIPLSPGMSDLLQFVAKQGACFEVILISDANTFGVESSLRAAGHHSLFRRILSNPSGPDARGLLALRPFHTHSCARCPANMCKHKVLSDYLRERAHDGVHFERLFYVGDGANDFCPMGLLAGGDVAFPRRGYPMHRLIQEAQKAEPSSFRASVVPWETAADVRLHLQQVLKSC
IMP-1 inh-2 – IMP-1 inhibition, counter-screen for VIM-2 inhibitors; shares compounds with VIM-2 inh; purified IMP-1, nitrocefin hydrolysis, epi-absorbance fluorescence; inhibition, % at 5.6 µM; 1,300 tested, under 10 active; call rule not given here;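 further: 0% = enzyme with vehicle and 100% = vehicle without enzyme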
VIM-2 FRET ctr – counter-screen for VIM-2 inhibitors: epi-absorbance artifacts via FRET. shares compounds with VIM-2 inh. purified VIM-2, CCF2 FRET substrate hydrolysis. inhibition, % at 5.6 µM. 1,300 tested, 23% active;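 active means inhibition above the mean of all tested compounds plus 3 SD, cut at about 19% in these data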;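 further: 0% = VIM-2 plus DMSO and 100% = no enzyme wells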
TEM-1 inh – selectivity counter-screen for VIM-2 inhibitors: E. coli TEM-1 inhibitors. inhibition, % at 5.6 µM. AID 1866. Purified TEM-1, nitrocefin hydrolysis, epi-absorbance fluorescence. 1,300 tested, 3% active. shares compounds with VIM-2 inh;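 active means inhibition above that campaign's mean inhibition plus 3 SD, cut at about 0.46% in these data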;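 further: 0% = TEM-1 with DMSO and 100% = TEM-1 with 100 µM potassium clavulanate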
Target sequence (P62593 whole entry, looked up): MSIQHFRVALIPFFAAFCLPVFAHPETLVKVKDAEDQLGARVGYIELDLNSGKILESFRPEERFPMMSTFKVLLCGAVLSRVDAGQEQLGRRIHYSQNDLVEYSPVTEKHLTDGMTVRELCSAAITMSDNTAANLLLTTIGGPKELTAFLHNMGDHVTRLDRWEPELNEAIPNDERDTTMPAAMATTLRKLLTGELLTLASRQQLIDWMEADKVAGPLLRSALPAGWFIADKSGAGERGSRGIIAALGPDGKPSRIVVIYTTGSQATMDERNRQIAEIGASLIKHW
VIM-2 confirm 2 – confirmation of P. aeruginosa VIM-2 metallo-beta-lactamase inhibitors; inhibition, % at 5.6 µM; shares compounds with VIM-2 inh; purified VIM-2, nitrocefin hydrolysis, epi-absorbance; 1,300 tested, 96% active;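 active means inhibition of the VIM-2 beta-lactamase enzyme above about 11% from the earlier first-round screen, limit read from the data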;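 further: 0% = VIM-2 with DMSO and 100% = buffer wells without enzyme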
The depositor's hits bear a star; nt = no result given. This is a sample that favours compounds with a hit; in the whole collection about 3.1% have one here.

SMILES	HCV core dimer	HCV NS3 hel inh	SUMO HTRF inh	VIM-2 inh	IMP-1 inh-1	PHOSPHO1 block	IMP-1 inh-2	VIM-2 FRET ctr	TEM-1 inh	VIM-2 confirm 2
CC(Oc1ccc2c3c(c(=O)oc2c1)CCC3)C(=O)NCc1ccccn1 (stereo unspecified)	-11	1	2	21*	0	48	-2	3	-5	29*
CC(/C=C1\SC(=S)N(NC(=O)c2ccccc2C)C1=O)=C\c1ccccc1	24	10	9	-2	-3	-6	nt	nt	nt	nt
CC(=O)c1ccccn1	-4	nt	nt	nt	nt	nt	nt	nt	nt	nt
C/C(=N\NC(=O)c1cccc(S(=O)(=O)N2CCOCC2)c1)c1ccc(C#N)cc1	0	5	18	-1	-1	nt	nt	nt	nt	nt
O=C(O)c1cccc(NC(=S)N/N=C/c2ccccn2)c1	11	8	-36	-1	-4	-16	nt	nt	nt	nt
CCOC(=O)C(C)Sc1nc(-c2ccccn2)ncc1OC (stereo unspecified)	-4	9	-21	35*	-4	33	-3	-20	-6	43*
CCc1nc(Nc2ccccc2)c2oc3ccccc3c2n1	-1	-13	25	1	-2	43	nt	nt	nt	nt
CN1CCCN(C(=O)c2c(F)cccc2Cl)CC1	1	1	-2	-1	-1	nt	nt	nt	nt	nt
Oc1c(Br)cc(/C=N/n2c(-c3ccccc3)n[nH]c2=S)c(O)c1Br	nt	7	6	34*	-5	-82	-3	58*	-8	43*
Oc1ccc(Oc2ccc3c(C(F)(F)F)cc(C(F)(F)F)nc3n2)cc1	8	-8	15	13*	-1	-17	-3	-1	-6	28*
Cc1ccc(-c2ccc(=O)n(Cc3cccc(Br)c3)n2)cc1	-1	-6	-2	1	1	38	nt	nt	nt	nt
Cc1ccc(C(=O)COc2ccc3c(C)cc(=O)oc3c2)cc1	8	-9	4	2	-2	20	nt	nt	nt	nt
Cc1cc(C)nc(CCNC(=O)CC2C(=O)NCCN2Cc2ccccc2)n1 (stereo unspecified)	-4	2	12	-3	-3	29	nt	nt	nt	nt
O=C(NN1C(=O)c2ccccc2C1=O)c1ccc2c(c1)C(=O)N(CC1CCCO1)C2=O (stereo unspecified)	0	-4	7	-4	-3	18	nt	nt	nt	nt
COc1ccc2c(c1)c1ncn(CCN3CCNCC3)c(=O)c1n2C	0	5	22	14*	-1	17	-1	0	-8	31*
CCOc1ccc(C(=O)Nc2ccccc2N2CCN(C(=O)c3ccccc3)CC2)cc1[N+](=O)[O-]	19	-19	8	-2	-3	27	nt	nt	nt	nt
CCN(CC)CCOc1cc2c(nn1)Oc1ccccc1N2C	-3	8	49	18*	1	9	-3	2	-7	20*
O=c1c(/C=N/N2CCOCC2)c(C(F)(F)F)[nH]n1-c1ccccc1	2	18	9	-2	-2	24	nt	nt	nt	nt
CCN1CCN(Cc2c(O)ccc3c2O/C(=C\c2ccccc2)C3=O)CC1	12	7	27	30*	-1	-114	-1	3	-7	44*
Cc1cc(=O)oc2c(C)c(OCC(=O)NCCCn3ccnc3)ccc12	-1	3	7	19*	-3	27	-3	-6	-8	35*
Cc1ccccc1NC(=O)CN1C(=O)S/C(=C\c2ccc(-c3cc(C(=O)O)ccc3C)o2)C1=O	nt	9	nt	-3	-3	-126	nt	nt	nt	nt
CCCc1cc(=O)oc2cc(C)cc(OC(C)C(=O)NCCCn3ccnc3)c12 (stereo unspecified)	-6	17	13	18*	-3	27	-2	-10	-2	28*

From PubChem BioAssay
